Tests used:
Focal adhesion kinase 1 = Focal adhesion kinase 1 (Homo sapiens, UniProt Q05397); assay: Inhibition of recombinant human N-terminal His-tagged FAK cytoplasmic domain (393 to 698 residues) expressed in baculovirus infected sf9 cells assessed as reduction in autophosphorylation after 60 mins by ADP-Glo kinase assay
How it was run: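 ADP-Glo luminescence assay. The kinase reaction ran in 1× kinase buffer with compound at 1 to 200 nM, for 60 min at room temperature. ADP-Glo reagent was then added to stop the reaction and deplete leftover ATP (40 min, room temperature). Detection reagent converted ADP to ATP for luciferase read-out (30 min). IC50 from curve fitting, mean ± SE of three independent experiments.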

BXPC-3 = assay: Antiproliferative activity against human BxPC3 cells after 72 hrs by MTT assay; assay type: functional, cell-based; details: BXPC-3, 72 h
How it was run: (§1)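 Cells grown in DMEM with 10% FBS and 1% penicillin-streptomycin at 37 °C, 5% CO2. Seeded at 4,000 to 5,000 cells/well, cultured one day, then exposed to compounds for 72 h at 1.25 to 40 μmol/L, five replicates per concentration. MTT absorbance read at 570 nm. IC50 from five-point dose-response curves; mean of at least three separate experiments.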

PANC-1 = assay: Antiproliferative activity against human PANC1 cells after 72 hrs by MTT assay; assay type: functional, cell-based; details: PANC-1, 72 h; how it was run: as §1
ASPC1 = assay: Antiproliferative activity against human Aspc-1 cells after 72 hrs by MTT assay; assay type: functional, cell-based; details: ASPC1, 72 h; how it was run: as §1
[1] = Antiproliferative activity against human HPDE6c7 cells after 72 hrs by MTT assay; assay type: cell-based; details: HPDE6c7, 72 h; how it was run: as §1

Chain of Focal adhesion kinase 1 (Q05397 whole entry, the tested form may be a part): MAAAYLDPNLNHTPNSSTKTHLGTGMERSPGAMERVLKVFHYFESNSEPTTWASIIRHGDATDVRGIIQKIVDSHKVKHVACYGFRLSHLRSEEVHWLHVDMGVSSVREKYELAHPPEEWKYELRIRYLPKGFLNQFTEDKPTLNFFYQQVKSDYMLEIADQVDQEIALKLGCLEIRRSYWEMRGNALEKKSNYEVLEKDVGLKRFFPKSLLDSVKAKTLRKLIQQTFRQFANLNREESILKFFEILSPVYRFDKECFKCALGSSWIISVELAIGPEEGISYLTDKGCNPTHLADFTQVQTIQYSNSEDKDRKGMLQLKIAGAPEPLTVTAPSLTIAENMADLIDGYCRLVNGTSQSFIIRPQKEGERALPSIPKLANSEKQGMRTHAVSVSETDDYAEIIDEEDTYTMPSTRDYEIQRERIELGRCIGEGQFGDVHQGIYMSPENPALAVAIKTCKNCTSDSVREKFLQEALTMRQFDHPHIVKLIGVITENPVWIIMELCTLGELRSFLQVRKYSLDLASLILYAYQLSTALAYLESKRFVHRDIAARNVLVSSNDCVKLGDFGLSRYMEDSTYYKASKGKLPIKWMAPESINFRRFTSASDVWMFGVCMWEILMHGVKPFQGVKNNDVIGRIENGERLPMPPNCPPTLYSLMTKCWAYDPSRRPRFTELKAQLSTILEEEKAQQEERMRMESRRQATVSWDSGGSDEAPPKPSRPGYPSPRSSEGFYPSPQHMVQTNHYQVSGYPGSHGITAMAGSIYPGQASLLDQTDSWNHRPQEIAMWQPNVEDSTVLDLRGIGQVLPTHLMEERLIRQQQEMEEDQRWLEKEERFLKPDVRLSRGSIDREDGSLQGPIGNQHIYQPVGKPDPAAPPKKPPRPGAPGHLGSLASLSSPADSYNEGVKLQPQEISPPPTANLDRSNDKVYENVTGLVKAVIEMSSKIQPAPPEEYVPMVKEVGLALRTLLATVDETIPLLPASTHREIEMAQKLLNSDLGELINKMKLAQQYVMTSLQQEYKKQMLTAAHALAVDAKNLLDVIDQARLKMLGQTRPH

| Structure (SMILES) | IC50 (Focal adhesion kinase 1) | IC50 (BXPC-3) | IC50 (PANC-1) | IC50 (ASPC1) | IC50 [1] |
| --- | --- | --- | --- | --- | --- |
| CCOP(=O)(Cc1ccc(Nc2ncc(Cl)c(Nc3ccccc3C(=O)NC)n2)cc1)OCC | 0.00425 µM | 0.02 µM | 14.8 µM | 3.31 µM | 5.44 µM |
| CCOP(=O)(CCCOc1ccc(Nc2ncc([N+](=O)[O-])c(Nc3ccccc3C(=O)NC)n2)cc1)OCC | 0.00618 µM | 2.04 µM | 25.4 µM | 18.3 µM | 1.96 µM |
| CCOP(=O)(Cc1ccc(Nc2ncc([N+](=O)[O-])c(Nc3ccccc3C(=O)NC)n2)cc1)N1CCOCC1 (configuration not stated) | 0.00569 µM | 1.02 µM | > 40 µM | 6.42 µM | 8.11 µM |
| CNC(=O)c1ccccc1Nc1nc(Nc2ccc(N3CCOCC3)cc2OC)ncc1Cl |  |  | > 20 µM |  | 11.4 µM |
| CCOP(=O)(Cc1ccc(Nc2ncc([N+](=O)[O-])c(Nc3ccccc3C(=O)NC)n2)cc1)OCC | 0.00501 µM | 0.82 µM | 19.2 µM | 15.2 µM | 4.6 µM |
| CCOP(=O)(CCCOc1ccc(Nc2ncc(Cl)c(Nc3ccccc3C(=O)NC)n2)cc1)OCC | 0.0107 µM | 1.04 µM | 10.9 µM | 4.93 µM | 4.43 µM |
